Measurements published in ChEMBL document CHEMBL3044850, “Synthesis and biological activities of novel pyrazole oxime derivatives containing a 2-chloro-5-thiazolyl moiety” (2008).
In brackets after ≈: the same amount, converted by molar mass. Activity calls are given as the source filed them. The rule behind the calls is not given here.

Legend:
Type in all cases: functional
[1] = test system: Botryosphaeria berengeriana; assay: Fungicidal activity against Botryosphaeria berengeriana assessed as growth inhibition at 50 ug/ml at 23 degC after 3 days; conditions: for inhibition of growth at 50 µg/mL: 72 h, read-out: GI
How it was run: (§1)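 Test solutions were made at 500 µg/mL and mixed 1:9 with agar medium to give 50 µg/mL plates. A 4 mm plug from the edge of actively growing mycelium was placed at the plate centre and incubated at 23 °C. Colony diameter was measured after 3 days against a sterile water plus medium blank, in triplicate. Inhibition = [(C − T)/C] × 100%.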

Fusarium graminearum = assay: Fungicidal activity against Fusarium graminearum assessed as growth inhibition at 50 ug/ml at 23 degC after 3 days; conditions: for inhibition of growth at 50 µg/mL: 72 h, read-out: GI
How it was run: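 Mycelial growth test in agar plates with 50 µg/mL final compound (from 500 µg/mL solution diluted into medium). A 4 mm plug from active mycelium fringe is placed centrally and incubated at 23 °C. Diameter is read after 3 days against a sterile water plus medium blank, in triplicate. Inhibition I = [(C − T)/C] × 100%.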

Alternaria solani = assay: Fungicidal activity against Alternaria solani assessed as growth inhibition at 50 ug/ml at 23 degC after 3 days; conditions: for inhibition of growth at 50 µg/mL: 72 h, read-out: GI; how it was run: as §1
Aphis medicaginis [2] = assay: Insecticidal activity against Aphis medicaginis in soybean tender shoots assessed as mortality at 0.5 mg/ml treated for 5 secs measured after 48 hr
How it was run: (§2)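 Insects held at 26 °C, 60% relative humidity, 14 h photoperiod. Acetone stock at 0.5 mg/mL is diluted with water containing TW-20. Soybean tender shoots bearing 60 insects are dipped for 5 s, drained, then kept under the same conditions. Mortality is scored after 48 h relative to untreated controls, in triplicate.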

Aphis medicaginis [3] = assay: Insecticidal activity against Aphis medicaginis in soybean tender shoots assessed as mortality at 0.2 mg/ml treated for 5 secs measured after 48 hr; how it was run: as §2
Tetranychus cinnabarinus = assay: Insecticidal activity against Tetranychus cinnabarinus (carmine spider mite) in soybean tender shoots assessed as mortality at 0.2 mg/ml treated for 5 secs measured after 48 hr; how it was run: as §2
Cladosporium cucumerinum = assay: Fungicidal activity against Cladosporium cucumerinum assessed as growth inhibition at 50 ug/ml at 23 degC after 3 days; conditions: 72 h, read-out: GI; how it was run: as §1
Cucumis sativus = assay: Growth regulation of Cucumis sativus (cucumber) seeds assessed as rhizogenesis at 10 ug/ml at 24 degC after 3 days by cucumber cotyledon test
How it was run: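 Cucumber seeds (JINKE No. 4) were germinated in the dark at 24 °C for 3 days, and cotyledons of uniform size were selected. Sample in DMF (10 µg/mL) was sprayed onto filter paper and dried, then the paper was wetted with distilled water. Ten cotyledons were incubated in the dark at 24 °C for 3 days. Rhizogenesis was counted per 10 hypocotyls, in triplicate, with a distilled-water control and Student's t test.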

Mycosphaerella arachidis = assay: Fungicidal activity against Mycosphaerella arachidis assessed as growth inhibition at 50 ug/ml at 23 degC after 3 days; conditions: for inhibition of growth at 50 µg/mL: 72 h, read-out: GI; how it was run: as §1
Aphis medicaginis [4] = assay: Insecticidal activity against Aphis medicaginis in soybean tender shoots assessed as mortality treated for 5 secs measured after 48 hr

SMILES | inhibition of growth at 50 µg/mL [1] [%] | inhibition of growth at 50 µg/mL (Fusarium graminearum) [%] | inhibition of growth at 50 µg/mL (Alternaria solani) [%] | mortality at 500 µg/mL (Aphis medicaginis [2]) [%] | mortality at 200 µg/mL (Aphis medicaginis [3]) [%] | mortality at 200 µg/mL (Tetranychus cinnabarinus) [%] | inhibition of growth at 50 µg/mL (Cladosporium cucumerinum) [%] | Activity (Cucumis sativus) [%] | inhibition of growth at 50 µg/mL (Mycosphaerella arachidis) [%] | growth inhibition (GI) (Fusarium graminearum) | LC50 (Aphis medicaginis [4]) [µg/mL] | mortality (Tetranychus cinnabarinus) | growth inhibition (GI) (Mycosphaerella arachidis) | growth inhibition (GI) [1] | growth inhibition (GI) (Alternaria solani)
Cc1cccc(Oc2c(/C=N/OCc3cnc(Cl)s3)c(C(F)(F)F)nn2C)c1 | 45.3 | 33.6 | 28 | 93.1 | 82.4 | 2.3 | 31.3 | 22.7 | 11.8 | – | – | – | – | – | –
Cn1nc(C(F)(F)F)c(/C=N/OCc2cnc(Cl)s2)c1Oc1ccc(Br)cc1 | 32.9 | 41.6 | 12.4 | 90.4 | 77.4 | 4.3 | 17.5 | 48.5 | 9.2 | – | – | – | – | – | –
Cc1ccccc1Oc1c(/C=N/OCc2cnc(Cl)s2)c(C(F)(F)F)nn1C | 35 | 21.2 | 42.6 | 90.4 | 81.3 | 9.3 | 32.6 | -26.8 | 10 | – | – | – | – | – | –
Cc1ccc(Cl)c(Oc2c(/C=N/OCc3cnc(Cl)s3)c(C(F)(F)F)nn2C)c1 | 29.8 | – | 32.3 | 83.4 | 69.2 | 17.4 | 48.5 | 37.9 | 10.1 | inactive | – | – | – | – | –
CC(C)(C)C(=O)C(Oc1ccc(Cl)cc1)n1cncn1 (centres undefined) [TRIADIMEFON] | 86.7 | 72.6 | 66.1 | – | – | – | 81.5 | 50.2 | 73.4 | – | – | – | – | – | –
Cc1ccc(Oc2c(/C=N/OCc3cnc(Cl)s3)c(C(F)(F)F)nn2C)cc1C | 26.2 | 31.3 | 53.2 | 71.2 | 61.4 | 6.4 | 8.9 | -23.8 | 32.9 | – | – | – | – | – | –
COc1ccc(Oc2c(/C=N/OCc3cnc(Cl)s3)c(C(F)(F)F)nn2C)cc1 | 46.5 | – | 14.6 | 92.2 | 83.4 | 13.4 | 12.3 | 30.8 | 22.6 | inactive | – | – | – | – | –
Cn1nc(C(F)(F)F)c(/C=N/OCc2cnc(Cl)s2)c1Oc1cccc(Cl)c1 | 21.7 | 26.7 | 22.9 | 70.4 | 61.2 | 7.4 | 43.1 | 14.2 | 55.3 | – | – | – | – | – | –
O=[N+]([O-])/N=C1\NCCN1Cc1ccc(Cl)nc1 [IMIDACLOPRID] | – | – | – | 94.7 | 92.1 | – | – | – | – | – | 9.1 (≈ 35.6 µM) | – | – | – | –
Cn1nc(C(F)(F)F)c(/C=N/OCc2cnc(Cl)s2)c1Sc1ccccc1 | 29.5 | 40.8 | 43.5 | 92.2 | 83.4 | 14.4 | 9.7 | 21.8 | 12.7 | – | – | – | – | – | –
Cn1nc(C(F)(F)F)c(/C=N/OCc2cnc(Cl)s2)c1Sc1ccc(Cl)cc1 | 42.4 | 32.6 | 28.8 | 91.4 | 80.4 | 11.3 | 18.9 | 34.7 | 25.8 | – | 26.2 (≈ 56.1 µM) | – | – | – | –
Cn1nc(C(F)(F)F)c(/C=N/OCc2cnc(Cl)s2)c1Oc1ccc(F)cc1 | 24.2 | 29 | 26.9 | 90.2 | 75.3 | 13.4 | 53.4 | 28.6 | 67.2 | – | – | – | – | – | –
Cn1nc(C(F)(F)F)c(/C=N/OCc2cnc(Cl)s2)c1Oc1ccc(C(C)(C)C)cc1 | 22.1 | 12.5 | 24.8 | 89.4 | 73.3 | – | 18.1 | 72.7 | – | – | – | inactive | inactive | – | –
Cn1nc(C(F)(F)F)c(/C=N/OCc2cnc(Cl)s2)c1Oc1ccccc1 | 30.3 | 22.4 | 65.6 | 41.4 | 20.2 | 11.2 | 21.6 | -12.5 | 8.7 | – | – | – | – | – | –
Cc1nn(C)c(Oc2ccccc2)c1/C=N/OCc1ccc(C(=O)OC(C)(C)C)cc1 [FENPYROXYMATE] | 6.7 | 5.2 | 8.3 | 18.4 | 12.4 | 99.7 | 14.5 | 10.6 | 12.5 | – | – | – | – | – | –
Cn1nc(C(F)(F)F)c(/C=N/OCc2cnc(Cl)s2)c1Oc1ccc(Cl)cc1Cl | – | 24.3 | 29.2 | 97.4 | 86.3 | 7.2 | 32.3 | 72.3 | 42.5 | – | 22.9 (≈ 47.1 µM) | – | – | inactive | –
Cc1ccc(Oc2c(/C=N/OCc3cnc(Cl)s3)c(C(F)(F)F)nn2C)cc1 | 21 | 23.8 | 34.6 | 95.3 | 85.4 | 3.4 | 15.7 | 43.6 | 5.9 | – | – | – | – | – | –
Cn1nc(C(F)(F)F)c(/C=N/OCc2cnc(Cl)s2)c1Oc1ccc(Cl)cc1 | 32.1 | 36.3 | – | 92.3 | 84.4 | – | 15.4 | -34.3 | 11.8 | – | – | inactive | – | – | inactive
Cn1nc(C(F)(F)F)c(/C=N/OCc2cnc(Cl)s2)c1Oc1ccccc1Cl | 23.6 | 24.6 | – | 59.3 | 46.1 | 6.2 | 23.7 | 53.9 | 12.6 | – | – | – | – | – | inactive
